Data taken from ChEMBL document CHEMBL4316658, “Structure and Absolute Configuration of Abietane Diterpenoids from Salvia clinopodioides: Antioxidant, Antiprotozoal, and Antipropulsive Activities” (J Nat Prod, 2019).
pIC50: −log10 of the molar value. Structures can show the parent of a compound that is named as a salt.

Tests used:
[1] = tested on: Brain; assay: Antioxidant activity in Wistar rat brain homogenate assessed as inhibition of […] lipid peroxidation by measuring reduction in TBARS level preincubated for 30 mins followed by […] and measured after 1 hr; assay type: functional, tissue-based; conditions: for pIC50: Rattus norvegicus, Wistar, Brain, read-out: IC50
Procedure, shortened: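 Adult male Wistar rat whole brain homogenized 1/10 (w/v) in PBS pH 7.4. Spun 10 min at 800 rcf; supernatant set to 2.666 mg protein/mL. Supernatant with EDTA and compound in DMSO preincubated 30 min at 37 °C. FeSO4 added (10 μM final), then 1 h at 37 °C. TBA/TCA reagent added, heated 80 °C 30 min, A540 read. Calibrated against TMP standard curve; IC50 by linear regression.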

[2] = Antioxidant activity assessed as DPPH radical scavenging activity measured after 30 mins; assay type: functional; conditions: for pIC50: read-out: IC50
Procedure, shortened: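 Test compound solution (50 μL) mixed with 150 μL ethanolic DPPH, 100 μM final; 37 °C for 30 min; absorbance at 515 nm. Percent inhibition relative to a 100 μM DPPH ethanol blank.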

[3] = tested on: Entamoeba histolytica; assay: Antiparasitic activity against Entamoeba histolytica HM1-IMSS trophozoites assessed as inhibition of parasitic growth treated for 48 hrs followed by compound washout and measured after 48 hrs by MTT/PMS dye based colorimetric method; assay type: functional, organism-based; conditions: HM-1:IMSS
Procedure, shortened: (§1)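 Axenic log-phase trophozoites in TYI-S-33 medium: E. histolytica HM1-IMSS with 10% heat-inactivated bovine serum (6 × 10^3 cells); G. lamblia IMSS:8909:1 with 10% calf serum and bovine bile (5 × 10^4 cells). Exposed 48 h at 37 °C to 2.5−200 μg/mL in DMSO, then subcultured drug-free 48 h. Counted by hemocytometer, confirmed by MTT/PMS formazan at 570 nm. Duplicates, ≥3 repeats; IC50 by probit regression.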

[4] = tested on: Giardia intestinalis; assay: Antiparasitic activity against Giardia intestinalis IMSS:0989:1 assessed as inhibition of parasitic growth treated for 48 hrs followed by compound washout and measured after 48 hrs by MTT/PMS dye based colorimetric method; assay type: functional, organism-based; conditions: Giardia duodenalis, IMSS:0989:1, 48 h; procedure, shortened: as §1
[5] = tested on: Rattus norvegicus; assay: Antidiarrheal activity in po dosed Sprague-Dawley rat assessed as inhibition of charcoal-gum acacia-induced hyperperistalsis by measuring reduction in distance travelled by charcoal from pylorus to cecum pretreated for 20 mins followed by charcoal meal stimulation and measured after 30 mins; assay type: functional; conditions: read-out: ID50 (the source's name)
[6] = tested on: Brain; assay: Potency index, ratio of BHT IC50 to test compound IC50 for antioxidant activity in Wistar rat brain homogenate assessed as inhibition of FeCl2-induced lipid peroxidation; assay type: functional, tissue-based
[7] = tested on: Brain; assay: Potency index, ratio of quercetin IC50 to test compound IC50 for antioxidant activity in Wistar rat brain homogenate assessed as inhibition of FeCl2-induced lipid peroxidation; assay type: functional, tissue-based

With `COc1c(C(C)C)cc2c(c1O)[C@]13CCC[C@](C)([C@H](O)OC1=O)[C@@H]3CC2` the IC50 [1] was “Not Active”, the IC50 [2] was “Not Active” and the pIC50 [3] was 4.37. For the same compound, the pIC50 [4] was 4.17 and the ED50 [5] was 2.2 µmol/kg.
In the case of `CC(C)c1cc2c(c(O)c1O)[C@]13CCC[C@](C)(COC1=O)[C@@H]3CC2`, the pIC50 [1] was 5.57, the Ratio IC50 [6] was 2 and the Ratio IC50 [7] was 2. It also gave a pIC50 [2] of 4.52, a pIC50 [3] of 4.50 and a pIC50 [4] of 4.31. It also gave an ED50 [5] of 5.5 µmol/kg.
With `O=c1c(O)c(-c2ccc(O)c(O)c2)oc2cc(O)cc(O)c12` [QUERCETIN] the pIC50 [2] was 4.96 and the ED50 [5] was 1.1 µmol/kg.
Compound `Cc1cc(C(C)(C)C)c(O)c(C(C)(C)C)c1` [BUTYLATED HYDROXYTOLUENE] has a pIC50 [1] of 5.92.
`CC[C@H]1CN2CCc3cc(OC)c(OC)cc3[C@@H]2C[C@@H]1C[C@H]1NCCc2cc(OC)c(OC)cc21` [EMETINE] showed a pIC50 [4] of 6.10.
Work on `CN(C)C(=O)C(CCN1CCC(O)(c2ccc(Cl)cc2)CC1)(c1ccccc1)c1ccccc1` [LOPERAMIDE HYDROCHLORIDE] yielded an ED50 [5] of 0.2 µmol/kg.
For `CC(C)c1cc2c(c(O)c1O)[C@]13CCC[C@](C)([C@H](O)OC1=O)[C@@H]3CC2`, the pIC50 [1] was 5.23, the Ratio IC50 [6] was 5 and the Ratio IC50 [7] was 4. The pIC50 [2] was 4.61, the pIC50 [3] was 4.42 and the pIC50 [4] was 4.20. The ED50 [5] was 4.1 µmol/kg.
With `COC(=O)[C@]12CCC[C@](C)(C=O)[C@@H]1CCc1cc(C(C)C)c(OC)c(O)c12` the pIC50 [1] was 4.72, the IC50 [2] was “Not Active” and the pIC50 [3] was 4.31. It also gave a pIC50 [4] of 4.21.
For `Cc1c(C)c2c(c(C)c1O)CC[C@@](C)(CCC[C@H](C)CCC[C@H](C)CCCC(C)C)O2` [ALPHA-TOCOPHEROL], the pIC50 [2] was 4.50.
`Cc1ncc([N+](=O)[O-])n1CCO` [METRONIDAZOLE] gave a pIC50 [3] of 6.70 and a pIC50 [4] of 5.92.
In the case of `COc1c(C(C)C)cc2c(c1OC(C)=O)[C@]13CCC[C@](C)([C@H](OC(C)=O)OC1=O)[C@@H]3CC2`, the IC50 [1] was “Not Active” and the IC50 [2] was “Not Active”.
With `CC(=O)Oc1c(C(C)C)cc2c(c1OC(C)=O)[C@]13CCC[C@](C)([C@H](OC(C)=O)OC1=O)[C@@H]3CC2` the IC50 [1] was “Not Active”, the IC50 [2] was “Not Active” and the pIC50 [3] was 4.40. The pIC50 [4] was 4.32 and the ED50 [5] was 2.7 µmol/kg.
For `COc1c(C(C)C)cc2c(c1O)C[C@]13CCC[C@](C)(C(=O)O1)[C@@H]3CC2`, the pIC50 [1] was 4.39 and the IC50 [2] was “Not Active”.
With `COc1c(C(C)C)cc2c(c1O)[C@]13CCC[C@](C)([C@H](OC(C)=O)OC1=O)[C@@H]3CC2` the IC50 [1] was “Not Active”, the IC50 [2] was “Not Active” and the pIC50 [3] was 4.46. It also gave a pIC50 [4] of 4.33.
